According to ChEMBL document CHEMBL4609990, “Design and synthesis of cyanamides as potent and selective N-acylethanolamine acid amidase inhibitors” (Bioorg Med Chem, 2020):

Columns and labels:
[1] = molecular target: T1, N-acylethanolamine-hydrolyzing acid amidase (Homo sapiens) (UniProt Q02083); test: Irreversible inhibition of activated human NAAA assessed as ratio of Kinact/Ki using fluorogenic PAMCA and N-4-methylcoumarin as substrate
T1 sequence (whole entry): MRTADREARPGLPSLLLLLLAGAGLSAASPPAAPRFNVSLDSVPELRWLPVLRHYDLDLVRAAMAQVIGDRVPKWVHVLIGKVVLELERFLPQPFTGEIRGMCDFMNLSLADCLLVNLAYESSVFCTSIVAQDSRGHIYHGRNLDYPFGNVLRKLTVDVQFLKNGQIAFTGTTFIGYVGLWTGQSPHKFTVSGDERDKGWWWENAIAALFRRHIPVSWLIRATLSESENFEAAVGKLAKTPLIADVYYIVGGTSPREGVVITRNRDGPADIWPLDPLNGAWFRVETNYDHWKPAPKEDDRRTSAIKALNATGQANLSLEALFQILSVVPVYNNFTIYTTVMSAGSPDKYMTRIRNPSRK

[2] = molecular target: T2, N-acylethanolamine-hydrolyzing acid amidase (Homo sapiens, UniProt Q02083); test: Inhibition of activated human NAAA using fluorogenic PAMCA and N-4-methylcoumarin as substrate incubated for 90 mins by fluorescence based assay
T2 sequence (Q02083 whole entry): T1 sequence (whole entry)
Procedure, shortened: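 Purified activated hNAAA (final 0.25 µg/mL) in 100 mM citrate-phosphate pH 4.5, 3 mM DTT, 0.1% Triton X-100, 0.05% BSA, 150 mM NaCl; compound in DMSO preincubated 90 min at room temperature. PAMCA added (final 5 µM), reaction at 37 °C for 90 min, fluorescence ex 360/em 460 nm read every 10 min. RFU converted to AMC via AMC standard curve. IC50 from eight concentrations, triplicate.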

[3] = Half life in rat liver microsomes at 1 uM in presence of NADPH by LC-MS/MS; conditions: microsomes
[4] = Half life in human liver microsomes at 1 uM in presence of NADPH by LC-MS/MS; conditions: microsomes
[5] = molecular target: T3, Fatty-acid amide hydrolase 1 (Homo sapiens, UniProt O00519); test: Inhibition of recombinant human FAAH expressed in Escherichia coli using fluorogenic AAMCA as substrate by fluorimetric assay
T3 sequence (O00519 whole entry): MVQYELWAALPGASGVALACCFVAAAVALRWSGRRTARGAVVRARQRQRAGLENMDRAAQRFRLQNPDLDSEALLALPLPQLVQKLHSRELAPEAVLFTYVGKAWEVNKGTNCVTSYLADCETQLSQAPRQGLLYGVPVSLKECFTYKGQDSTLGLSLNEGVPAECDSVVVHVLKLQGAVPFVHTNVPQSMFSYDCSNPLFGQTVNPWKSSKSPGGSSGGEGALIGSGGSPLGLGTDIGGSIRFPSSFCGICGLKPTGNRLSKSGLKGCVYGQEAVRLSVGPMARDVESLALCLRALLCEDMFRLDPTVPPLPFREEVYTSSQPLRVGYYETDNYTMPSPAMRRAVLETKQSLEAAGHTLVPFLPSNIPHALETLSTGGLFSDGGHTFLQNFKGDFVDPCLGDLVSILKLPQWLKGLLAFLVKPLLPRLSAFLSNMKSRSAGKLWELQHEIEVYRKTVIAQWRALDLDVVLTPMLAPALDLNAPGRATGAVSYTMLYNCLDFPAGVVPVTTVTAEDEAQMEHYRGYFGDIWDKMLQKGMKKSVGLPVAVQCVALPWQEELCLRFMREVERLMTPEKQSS
Procedure, shortened: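 Human recombinant FAAH expressed in E. coli and purified; fluorometric assay with arachidonoyl 7-amino-4-methylcoumarin amide (AAMCA) as substrate; IC50 by curve fitting, or percent inhibition at 1 µM.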

Monoglyceride lipase = molecular target: T4, Monoglyceride lipase (Homo sapiens, UniProt Q99685); test: Inhibition of recombinant human hexaHis-tagged MGL expressed in Escherichia coli BL21 (DE3) using fluorogenic AHMMCE as substrate preincubated for 1 hr followed by substrate addition by fluorimetric assay
T4 sequence (Q99685 whole entry): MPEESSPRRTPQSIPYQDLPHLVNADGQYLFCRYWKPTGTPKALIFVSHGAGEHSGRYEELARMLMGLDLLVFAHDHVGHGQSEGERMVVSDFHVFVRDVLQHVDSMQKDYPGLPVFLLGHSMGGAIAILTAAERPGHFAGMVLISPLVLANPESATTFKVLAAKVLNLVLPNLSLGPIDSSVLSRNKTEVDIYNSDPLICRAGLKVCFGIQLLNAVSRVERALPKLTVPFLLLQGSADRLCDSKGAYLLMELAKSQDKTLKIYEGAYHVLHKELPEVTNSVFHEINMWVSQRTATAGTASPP
Procedure, shortened: (§1)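 Human recombinant MGL expressed in E. coli and purified; fluorometric assay using arachidonoyl 7-hydroxy-6-methoxy-4-methylcoumarin ester (AHMMCE) as substrate; IC50 by curve fitting, or percent inhibition at 1 µM.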

Homo sapiens [6] = species on record: Homo sapiens; test: Selectivity index, ratio of IC50 for recombinant human FAAH expressed in Escherichia coli using fluorogenic AAMCA as substrate by fluorimetric assay to IC50 human NAAA using fluorogenic PAMCA and N-4-methylcoumarin as substrate incubated for 90 mins by fluorescence based assay
Homo sapiens [7] = species on record: Homo sapiens; test: Selectivity index, ratio of IC50 for human hexaHis-tagged MGL expressed in Escherichia coli BL21 (DE3) using fluorogenic AHMMCE as substrate preincubated for 1 hr followed by substrate addition by fluorimetric assay to IC50 human NAAA using fluorogenic PAMCA and N-4-methylcoumarin as substrate incubated for 90 mins by fluorescence based assay
Homo sapiens [8] = species on record: Homo sapiens; test: Selectivity index, ratio of IC50 for human Cathepsin K using […] as substrate preincubated with enzyme for 90 mins followed by substrate addition by fluorimetry analysis to IC50 human NAAA using fluorogenic PAMCA and N-4-methylcoumarin as substrate incubated for 90 mins by fluorescence based assay
[9] = Half life in human plasma by HPLC analysis
[10] = Half life in artificial gastric fluid by HPLC analysis; type: physicochemical
Procedure, shortened: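 Compound at 200 μM incubated in artificial gastric juice; reaction quenched with acetonitrile and samples analysed by HPLC to estimate half-life (min).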

[11] = molecular target: T5, Monoglyceride lipase (Homo sapiens) (UniProt Q99685); test: Inhibition of recombinant human hexaHis-tagged MGL expressed in Escherichia coli BL21 (DE3) at 1 uM using fluorogenic AHMMCE as substrate preincubated for 1 hr followed by substrate addition by fluorimetric assay relative to control; procedure, shortened: as §1
T5 sequence (whole entry): T4 sequence (Q99685 whole entry)

Homo sapiens [12] = species on record: Homo sapiens; test: Selectivity index, ratio of IC50 for full length human ABHD6 using AHMMCE as substrate preincubated for 1 hr followed by substrate addition by fluorimetric assay to IC50 human NAAA using fluorogenic PAMCA and N-4-methylcoumarin as substrate incubated for 90 mins by fluorescence based assay
[13] = Half life in rat plasma by HPLC analysis

Compound | Ratio [1] [×10⁶ /M/s] | IC50 [2] [nM] | further results
COc1cccc(-c2ccc(COC3CN(C#N)C3)c(C(F)(F)F)c2)c1 | 1.4 | 0.85 | –
COc1ccncc1-c1ccc(COC2CN(C#N)C2)cc1 | – | 40 | –
COc1ccc(-c2ccc(COC3CN(C#N)C3)cc2)cc1 | 3.25 | 0.94 | –
N#CN1CC[C@@H](OCc2ccc(-c3ccccc3)cc2)C1 | – | 26.4 | –
N#CN1CC(OCc2ccc(-c3ccc(F)cc3)cc2)C1 | 2.09 | 0.68 | –
N#CN1CC(Oc2ccc(-c3ccccc3)cc2)C1 | – | 29 | –
Cn1nccc1-c1ccc(C(OC2CN(C#N)C2)c2ccccc2)cc1 (stereo not given) | – | 74.7 | –
COc1ccc(-c2ccc3c(c2)CN(C2CN(C#N)C2)C3)cc1F | – | 1.6 | half-life at 1 µM [3]: 0.0733 h; half-life at 1 µM [4]: 0.245 h
COc1cccc(-c2ccc(COC3(C)CN(C#N)C3)cc2)c1 | – | 1.8 | IC50 [5]: 0.36 nM; IC50 (Monoglyceride lipase): 1060 nM; Ratio IC50 (Homo sapiens [6]): 0.2; Ratio IC50 (Homo sapiens [7]): 500; Ratio IC50 (Homo sapiens [8]): 50
N#CN1CC(OCc2ccc(Oc3ccccc3)cc2)C1 | 1.33 | 1.1 | –
COc1cccc(-c2ccc(C(OC3CN(C#N)C3)c3ccccc3)cc2)c1 (stereo not given) | – | 11.6 | –
Cc1ccc(-c2ccc(COC3CN(C#N)C3)cc2)cc1 | 2.24 | 0.46 | –
N#CN1CC(OCc2ccc(-c3cccnc3)cc2)C1 | – | 12 | –
COc1ccc(-c2ccc(COC3(C4CC4)CN(C#N)C3)c(F)c2)cc1F | – | 0.35 | half-life [9]: 2.12 h; IC50 [5]: 1 nM
COc1cccc(-c2ccc(COC3CN(C#N)C3)c(F)c2)c1 | – | 0.47 | half-life [10]: 4.52 h
COc1ccc(-c2ccc(COC3(c4cccnc4)CN(C#N)C3)c(F)c2)cc1F | – | 4.6 | IC50 [5]: 2 nM
N#CN1CC(COCc2ccc(-c3ccccc3)cc2)C1 | 3.04 | 3.4 | –
COc1ccccc1-c1cc(Oc2ccccc2)ccc1COC1CN(C#N)C1 | – | 23.7 | –
COc1cccc(-c2ccc(S(=O)(=O)NC3(C)CN(C#N)C3)cc2)c1 | – | 3.2 | half-life [9]: 3.68 h; IC50 [5]: 17.8 nM; inhibition [11]: 19%; Ratio IC50 (Homo sapiens [12]): > 100; Ratio IC50 (Homo sapiens [7]): > 100; Ratio IC50 (Homo sapiens [8]): > 100
N#CN1CC[C@H](OCc2ccc(-c3ccccc3)cc2)C1 | – | 315 | –
COc1cccc(-c2ccc(COC3CN(C#N)C3)cc2)c1 | 3.05 | 0.89 | half-life [13]: 3.15 h; half-life [9]: 3.4 h; half-life at 1 µM [3]: 0.167 h; half-life [10]: 7.5 h; half-life at 1 µM [4]: 0.187 h
